From ChEMBL document CHEMBL5653631, “A Potent and Selective ULK1 Inhibitor Suppresses Autophagy and Sensitizes Cancer Cells to Nutrient Stress” (iScience, 2018)

Experiments:
[1] = biological target: RAC-alpha serine/threonine-protein kinase (Homo sapiens) (UniProt P31749); test: Inhibition of human recombinant AKT1 at 500 nM in presence of ATP by radiometric assay relative to control
In short: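 Panel of 327 recombinant human kinases in radiometric activity assays, each screened in duplicate at a single inhibitor concentration; percent activity remaining relative to vehicle control, percent inhibition taken as 100 minus activity remaining.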

[2] = biological target: RAF proto-oncogene serine/threonine-protein kinase (Homo sapiens) (UniProt P04049); test: Inhibition of human recombinant RAF1 at 500 nM in presence of ATP by radiometric assay relative to control
Sequence of RAF proto-oncogene serine/threonine-protein kinase (Homo sapiens) (P04049 whole entry): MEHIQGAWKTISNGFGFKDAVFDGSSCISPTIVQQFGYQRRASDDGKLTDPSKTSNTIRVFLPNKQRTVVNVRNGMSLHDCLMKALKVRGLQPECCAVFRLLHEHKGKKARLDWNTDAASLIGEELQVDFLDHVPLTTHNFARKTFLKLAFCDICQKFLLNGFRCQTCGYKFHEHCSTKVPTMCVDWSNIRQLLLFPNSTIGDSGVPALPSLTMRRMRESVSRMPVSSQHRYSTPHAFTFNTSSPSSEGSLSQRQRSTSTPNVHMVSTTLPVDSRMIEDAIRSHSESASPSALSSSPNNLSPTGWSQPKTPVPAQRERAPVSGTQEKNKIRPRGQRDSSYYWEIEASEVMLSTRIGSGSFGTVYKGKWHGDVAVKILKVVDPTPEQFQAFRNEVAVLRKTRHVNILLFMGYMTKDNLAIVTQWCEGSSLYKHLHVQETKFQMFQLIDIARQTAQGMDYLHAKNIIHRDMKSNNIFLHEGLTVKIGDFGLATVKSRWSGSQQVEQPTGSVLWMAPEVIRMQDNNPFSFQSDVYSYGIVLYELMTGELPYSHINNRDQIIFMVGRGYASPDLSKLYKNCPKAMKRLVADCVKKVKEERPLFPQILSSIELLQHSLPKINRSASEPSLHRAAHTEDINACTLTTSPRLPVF

[3] = biological target: T1, Inhibitor of nuclear factor kappa-B kinase subunit epsilon (Homo sapiens) (UniProt Q14164); test: Inhibition of human recombinant IKKe at 500 nM related to control ULK1
T1 sequence (whole entry): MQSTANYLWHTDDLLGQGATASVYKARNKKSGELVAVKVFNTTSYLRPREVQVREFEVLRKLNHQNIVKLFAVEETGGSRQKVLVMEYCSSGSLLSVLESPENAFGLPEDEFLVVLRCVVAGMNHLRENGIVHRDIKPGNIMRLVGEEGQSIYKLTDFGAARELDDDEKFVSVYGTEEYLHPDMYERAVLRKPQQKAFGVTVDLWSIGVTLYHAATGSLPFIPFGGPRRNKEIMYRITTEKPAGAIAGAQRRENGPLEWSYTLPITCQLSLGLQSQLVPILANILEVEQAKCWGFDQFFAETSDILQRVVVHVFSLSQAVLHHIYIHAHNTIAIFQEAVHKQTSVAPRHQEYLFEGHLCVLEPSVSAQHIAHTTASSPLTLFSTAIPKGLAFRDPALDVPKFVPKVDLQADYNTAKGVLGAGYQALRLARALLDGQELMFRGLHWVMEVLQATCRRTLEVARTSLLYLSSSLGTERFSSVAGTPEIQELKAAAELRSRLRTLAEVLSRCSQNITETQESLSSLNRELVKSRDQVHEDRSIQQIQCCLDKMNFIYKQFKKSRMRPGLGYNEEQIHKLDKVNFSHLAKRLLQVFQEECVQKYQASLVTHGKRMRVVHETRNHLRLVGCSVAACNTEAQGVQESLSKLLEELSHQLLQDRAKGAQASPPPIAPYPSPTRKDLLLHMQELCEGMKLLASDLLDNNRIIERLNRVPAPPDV

[4] = biological target: T2, Serine/threonine-protein kinase TAO3 (Homo sapiens) (UniProt Q9H2K8); test: Inhibition of human recombinant TAO3 at 500 nM related to control ULK1
T2 sequence (whole entry): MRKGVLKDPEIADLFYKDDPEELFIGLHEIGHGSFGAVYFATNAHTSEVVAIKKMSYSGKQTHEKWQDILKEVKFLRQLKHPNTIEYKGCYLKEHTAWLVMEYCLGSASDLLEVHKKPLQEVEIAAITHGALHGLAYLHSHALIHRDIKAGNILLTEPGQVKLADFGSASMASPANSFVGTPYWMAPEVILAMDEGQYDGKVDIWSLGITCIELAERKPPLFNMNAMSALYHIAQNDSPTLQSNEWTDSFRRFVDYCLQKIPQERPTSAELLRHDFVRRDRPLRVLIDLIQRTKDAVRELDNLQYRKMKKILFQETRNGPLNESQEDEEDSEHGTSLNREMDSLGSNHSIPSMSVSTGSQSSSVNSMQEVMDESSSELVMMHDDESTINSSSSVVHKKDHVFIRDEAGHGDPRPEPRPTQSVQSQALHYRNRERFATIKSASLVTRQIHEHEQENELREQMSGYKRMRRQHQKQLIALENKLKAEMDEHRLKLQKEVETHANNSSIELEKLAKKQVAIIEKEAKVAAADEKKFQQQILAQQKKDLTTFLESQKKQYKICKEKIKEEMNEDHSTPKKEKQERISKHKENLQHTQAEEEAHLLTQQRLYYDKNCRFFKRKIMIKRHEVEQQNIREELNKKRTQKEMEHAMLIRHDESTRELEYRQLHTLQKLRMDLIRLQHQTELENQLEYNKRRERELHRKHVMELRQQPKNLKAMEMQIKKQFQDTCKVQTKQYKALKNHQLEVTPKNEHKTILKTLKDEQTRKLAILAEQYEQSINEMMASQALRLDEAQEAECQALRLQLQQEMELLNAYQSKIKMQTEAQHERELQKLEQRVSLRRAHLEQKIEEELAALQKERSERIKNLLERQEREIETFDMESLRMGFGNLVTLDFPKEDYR

[5] = biological target: Tyrosine-protein kinase Tec (Homo sapiens) (UniProt P42680); test: Inhibition of human recombinant TEC at 500 nM in presence of ATP by radiometric assay relative to control
Sequence of Tyrosine-protein kinase Tec (Homo sapiens) (P42680 whole entry, looked up, canonical isoform): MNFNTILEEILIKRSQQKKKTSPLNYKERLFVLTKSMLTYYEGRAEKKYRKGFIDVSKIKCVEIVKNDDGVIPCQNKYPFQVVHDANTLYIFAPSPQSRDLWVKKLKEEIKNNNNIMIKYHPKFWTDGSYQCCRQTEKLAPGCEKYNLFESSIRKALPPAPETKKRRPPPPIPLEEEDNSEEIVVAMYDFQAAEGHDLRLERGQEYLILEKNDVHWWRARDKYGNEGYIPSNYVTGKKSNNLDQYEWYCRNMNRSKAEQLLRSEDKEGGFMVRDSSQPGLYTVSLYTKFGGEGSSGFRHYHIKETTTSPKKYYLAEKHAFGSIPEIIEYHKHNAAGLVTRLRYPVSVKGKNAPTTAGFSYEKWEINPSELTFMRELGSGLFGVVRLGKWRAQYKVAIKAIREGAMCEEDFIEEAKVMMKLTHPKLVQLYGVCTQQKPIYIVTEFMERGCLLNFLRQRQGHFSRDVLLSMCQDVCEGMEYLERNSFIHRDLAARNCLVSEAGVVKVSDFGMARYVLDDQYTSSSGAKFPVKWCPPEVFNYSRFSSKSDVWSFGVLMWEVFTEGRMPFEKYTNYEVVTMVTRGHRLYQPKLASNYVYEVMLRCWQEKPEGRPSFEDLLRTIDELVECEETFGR

[6] = biological target: T3, Phosphorylase b kinase gamma catalytic chain, liver/testis isoform (Homo sapiens) (UniProt P15735); test: Inhibition of human recombinant PHKg2 at 15 nM in presence of ATP by radiometric assay relative to control
T3 sequence (whole entry): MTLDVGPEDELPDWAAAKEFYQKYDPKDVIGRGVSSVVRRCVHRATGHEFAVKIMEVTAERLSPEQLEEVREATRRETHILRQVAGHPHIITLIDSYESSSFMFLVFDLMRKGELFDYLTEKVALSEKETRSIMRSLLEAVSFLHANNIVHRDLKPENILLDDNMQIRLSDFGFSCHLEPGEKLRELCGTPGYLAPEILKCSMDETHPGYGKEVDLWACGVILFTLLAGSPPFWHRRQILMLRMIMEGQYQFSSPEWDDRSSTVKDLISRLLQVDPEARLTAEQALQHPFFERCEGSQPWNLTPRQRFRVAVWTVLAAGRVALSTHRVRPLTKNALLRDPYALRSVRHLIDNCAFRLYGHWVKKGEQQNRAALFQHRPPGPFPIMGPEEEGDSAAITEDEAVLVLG

[7] = biological target: MAP kinase-activated protein kinase 3 (Homo sapiens) (UniProt Q16644); test: Inhibition of human recombinant MAPKAPK3 at 15 nM related to control ULK1
Sequence of MAP kinase-activated protein kinase 3 (Homo sapiens) (Q16644 whole entry, looked up): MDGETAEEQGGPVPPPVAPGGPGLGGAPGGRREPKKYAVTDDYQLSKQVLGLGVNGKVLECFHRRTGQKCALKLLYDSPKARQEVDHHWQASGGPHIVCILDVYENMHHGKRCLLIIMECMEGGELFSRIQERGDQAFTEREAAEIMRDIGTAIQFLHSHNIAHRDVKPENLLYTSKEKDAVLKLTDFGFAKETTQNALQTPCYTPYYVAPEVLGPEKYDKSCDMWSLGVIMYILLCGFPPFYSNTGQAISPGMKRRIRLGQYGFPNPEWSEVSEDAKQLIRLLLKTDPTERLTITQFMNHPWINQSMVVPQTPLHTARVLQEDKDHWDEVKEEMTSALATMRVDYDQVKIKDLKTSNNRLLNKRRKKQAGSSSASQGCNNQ

Sequence of RAC-alpha serine/threonine-protein kinase (Homo sapiens) (P31749 whole entry): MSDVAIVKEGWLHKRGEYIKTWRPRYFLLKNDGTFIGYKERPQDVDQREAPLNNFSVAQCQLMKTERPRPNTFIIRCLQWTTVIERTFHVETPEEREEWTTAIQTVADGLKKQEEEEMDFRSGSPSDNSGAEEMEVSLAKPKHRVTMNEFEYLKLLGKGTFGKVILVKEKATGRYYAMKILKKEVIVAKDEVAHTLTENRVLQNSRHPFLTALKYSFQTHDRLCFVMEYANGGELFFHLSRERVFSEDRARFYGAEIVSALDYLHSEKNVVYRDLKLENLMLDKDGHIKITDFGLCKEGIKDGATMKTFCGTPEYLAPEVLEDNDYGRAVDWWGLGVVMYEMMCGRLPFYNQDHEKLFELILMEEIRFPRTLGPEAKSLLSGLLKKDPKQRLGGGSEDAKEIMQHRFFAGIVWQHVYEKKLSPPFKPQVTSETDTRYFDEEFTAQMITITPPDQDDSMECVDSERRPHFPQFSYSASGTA

inhibition [1]	inhibition [2]	fold change (FC) [3]	fold change (FC) [4]	inhibition [5]	inhibition [6]	fold change (FC) [7]	Compound
0%	11%	0	0	2%	–	–	CNC(=O)c1ccccc1Oc1nc(Nc2cc(OC)c(OC)c(OC)c2)ncc1Br
–	–	–	–	–	9%	0	CC(C)[C@H](NC(=O)c1cc(-c2cnn3cc(-c4ccc(OCCN5CCCCC5)cc4)cnc23)cs1)C(F)(F)F
